Values joined by “and” are separate entries in the source; they are usually repeats but may differ in a detail not shown here. Equal entries are not always repeated.
Legend:
[1] = Stability in human microsomes assessed as compound remaining after 60 mins; type: ADME, Microsome; details: read-out: Stability
[2] = Oral bioavailability in dog; type: ADME, organism-based, Canis lupus familiaris; details: in vivo
[3] = Plasma clearance in rhesus monkey; type: ADME, organism-based, Macaca mulatta
[4] = Potency (IC50) in iv dosed gerbil brain after 1 hr; details: gerbillinae
[5] = Stability in rat microsomes assessed as compound remaining after 60 mins; type: ADME, Microsome; details: read-out: Stability
[6] = Stability in rhesus monkey microsomes assessed as compound remaining after 60 mins; type: ADME, Macaca mulatta, Microsome; details: read-out: Stability
[7] = Potency (IC50) in iv dosed gerbil after 1 hr; details: gerbillinae, plasma
Substance-P receptor [8] = biological target: T1, Substance-P receptor (Homo sapiens, UniProt P25103); assay: Displacement of [125I]substance P from human NK1 receptor expressed in CHO cells; type: cell-based
In short: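 Competition binding: [125I]-labelled substance P displaced from cloned human NK1 receptor expressed in CHO cells; IC50 reported as mean of n = 3.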

[9] = Oral bioavailability in rhesus monkey; type: ADME, organism-based, Macaca mulatta; details: in vivo
Cytochrome P450 3A4 = Cytochrome P450 3A4 (Homo sapiens, UniProt P08684); assay: Inhibition of CYP3A4; type: ADME
[10] = Oral bioavailability in rat; type: ADME, organism-based; details: in vivo
Substance-P receptor [11] = biological target: T1, Substance-P receptor; assay: Displacement of [125I]substance P from human NK1 receptor expressed in CHO cells in the presence of 50 percent human serum; type: cell-based
[12] = Half life in dog; type: ADME, organism-based, Canis lupus familiaris; details: in vivo
Gerbillinae [13] = assay: Inhibition of GR-73632-induced foot tapping in gerbils at 3 mg/kg, iv after 24 hrs; type: functional; details: 3 mg/kg
In short: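 Gerbils dosed iv at 3 mg/kg; foot tapping induced by NK1 agonist GR73632 evaluated 24 h post-dose; percent inhibition of the tapping response.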

Gerbillinae [14] = assay: Inhibition of GR-73632-induced foot taping in iv dosed gerbils after 1 hr; type: functional; details: read-out: ID50 (the source's name)
[15] = Volume of distribution in rhesus monkey; type: ADME, organism-based, Macaca mulatta; details: in vivo
[16] = Volume of distribution in rat; type: ADME, organism-based; details: in vivo
Gerbillinae [17] = assay: Inhibition of GR-73632-induced foot taping in iv dosed gerbils after 24 hrs; type: functional; details: read-out: ID50 (the source's name)
[18] = Inhibition of sodium channel
In short: (§1)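 Ion-channel binding assay; IC50 values calculated for sodium channel and for calcium channel (diltiazem site).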

[19] = Half life in rat; type: ADME, organism-based; details: in vivo
[20] = Plasma clearance in rat; type: ADME, organism-based
[21] = Half life in rhesus monkey; type: ADME, organism-based, Macaca mulatta; details: in vivo
[22] = biological target: T2, PXR (nuclear receptor subfamily 1 group I member 2) (Homo sapiens, UniProt O75469); assay: inhibition of human PXR at 10 uM
T2 sequence (O75469 whole entry): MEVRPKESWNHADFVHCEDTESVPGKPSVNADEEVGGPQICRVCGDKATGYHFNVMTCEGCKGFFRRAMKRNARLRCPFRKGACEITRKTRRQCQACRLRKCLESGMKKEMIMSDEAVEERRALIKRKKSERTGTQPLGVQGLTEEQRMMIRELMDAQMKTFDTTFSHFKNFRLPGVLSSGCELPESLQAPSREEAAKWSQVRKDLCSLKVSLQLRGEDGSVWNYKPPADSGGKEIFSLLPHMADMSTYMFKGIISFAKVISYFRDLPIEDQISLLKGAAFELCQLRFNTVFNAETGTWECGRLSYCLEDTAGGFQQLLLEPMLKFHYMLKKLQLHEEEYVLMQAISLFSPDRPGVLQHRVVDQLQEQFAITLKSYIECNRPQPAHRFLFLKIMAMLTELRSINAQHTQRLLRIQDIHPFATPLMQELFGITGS

[23] = Displacement of diltiazem […] from calcium channel; in short: as §1
[24] = Volume of distribution in dog; type: ADME, organism-based, Canis lupus familiaris; details: in vivo
[25] = Induction of CYP3A4 expression in human LS180 cells relative to rifampin; type: ADME, cell-based
In short: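 Human LS180 cells treated with test compound at 10 µM. CYP3A4 induction is expressed as fold induction.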

[26] = Stability in dog microsomes assessed as compound remaining after 60 mins; type: ADME, Canis lupus familiaris, Microsome; details: read-out: Stability
[27] = Ratio of drug level in brain to plasma in rat at 1 mg/kg, iv after 4 hrs; type: ADME, organism-based; design: dose 1 mg/kg, route intravenous; details: brain and plasma
Cytochrome P450 2D6 = Cytochrome P450 2D6 (Homo sapiens, UniProt P10635); assay: Inhibition of CYP2D6; type: ADME
Cytochrome P450 2C9 = Cytochrome P450 2C9 (Homo sapiens, UniProt P11712); assay: Inhibition of CYP2C9; type: ADME
[28] = Plasma clearance in dog; type: ADME, organism-based, Canis lupus familiaris

T1 sequence (P25103 whole entry): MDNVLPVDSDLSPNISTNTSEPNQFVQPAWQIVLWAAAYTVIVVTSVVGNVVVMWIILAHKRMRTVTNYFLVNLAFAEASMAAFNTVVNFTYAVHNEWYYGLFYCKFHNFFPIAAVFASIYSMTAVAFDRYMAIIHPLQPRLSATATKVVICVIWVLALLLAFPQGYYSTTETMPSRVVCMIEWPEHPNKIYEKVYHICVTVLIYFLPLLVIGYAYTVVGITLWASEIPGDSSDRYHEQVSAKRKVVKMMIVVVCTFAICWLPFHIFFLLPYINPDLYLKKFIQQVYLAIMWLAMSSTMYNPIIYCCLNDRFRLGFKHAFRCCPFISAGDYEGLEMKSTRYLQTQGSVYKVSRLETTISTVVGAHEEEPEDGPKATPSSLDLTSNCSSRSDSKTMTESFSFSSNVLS
Chain of Cytochrome P450 3A4 (P08684 whole entry): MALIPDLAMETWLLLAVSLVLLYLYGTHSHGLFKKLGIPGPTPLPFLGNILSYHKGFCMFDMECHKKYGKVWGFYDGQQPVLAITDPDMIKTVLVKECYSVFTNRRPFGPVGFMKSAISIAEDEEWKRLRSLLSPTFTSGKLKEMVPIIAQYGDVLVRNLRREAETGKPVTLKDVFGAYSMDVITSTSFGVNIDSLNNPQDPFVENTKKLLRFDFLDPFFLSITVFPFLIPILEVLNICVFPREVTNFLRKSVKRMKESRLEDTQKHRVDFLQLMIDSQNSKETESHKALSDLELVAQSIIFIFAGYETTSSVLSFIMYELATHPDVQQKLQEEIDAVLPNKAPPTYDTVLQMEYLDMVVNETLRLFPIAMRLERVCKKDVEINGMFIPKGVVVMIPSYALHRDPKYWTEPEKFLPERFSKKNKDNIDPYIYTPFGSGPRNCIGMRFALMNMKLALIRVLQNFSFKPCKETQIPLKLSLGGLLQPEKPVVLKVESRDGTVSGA
Chain of Cytochrome P450 2C9 (P11712 whole entry): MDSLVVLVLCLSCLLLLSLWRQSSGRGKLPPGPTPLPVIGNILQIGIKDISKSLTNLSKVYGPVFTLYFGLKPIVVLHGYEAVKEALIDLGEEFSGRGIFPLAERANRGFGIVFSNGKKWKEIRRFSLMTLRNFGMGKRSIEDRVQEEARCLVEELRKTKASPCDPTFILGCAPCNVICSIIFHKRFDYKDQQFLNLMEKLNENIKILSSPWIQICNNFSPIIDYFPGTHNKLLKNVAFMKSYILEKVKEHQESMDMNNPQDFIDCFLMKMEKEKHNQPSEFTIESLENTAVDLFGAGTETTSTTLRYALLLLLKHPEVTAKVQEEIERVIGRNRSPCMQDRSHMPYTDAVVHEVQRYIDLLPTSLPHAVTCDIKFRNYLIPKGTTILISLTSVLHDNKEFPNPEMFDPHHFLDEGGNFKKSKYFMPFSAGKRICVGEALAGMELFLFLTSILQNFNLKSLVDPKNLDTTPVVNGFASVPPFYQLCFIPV
Chain of Cytochrome P450 2D6 (P10635 whole entry): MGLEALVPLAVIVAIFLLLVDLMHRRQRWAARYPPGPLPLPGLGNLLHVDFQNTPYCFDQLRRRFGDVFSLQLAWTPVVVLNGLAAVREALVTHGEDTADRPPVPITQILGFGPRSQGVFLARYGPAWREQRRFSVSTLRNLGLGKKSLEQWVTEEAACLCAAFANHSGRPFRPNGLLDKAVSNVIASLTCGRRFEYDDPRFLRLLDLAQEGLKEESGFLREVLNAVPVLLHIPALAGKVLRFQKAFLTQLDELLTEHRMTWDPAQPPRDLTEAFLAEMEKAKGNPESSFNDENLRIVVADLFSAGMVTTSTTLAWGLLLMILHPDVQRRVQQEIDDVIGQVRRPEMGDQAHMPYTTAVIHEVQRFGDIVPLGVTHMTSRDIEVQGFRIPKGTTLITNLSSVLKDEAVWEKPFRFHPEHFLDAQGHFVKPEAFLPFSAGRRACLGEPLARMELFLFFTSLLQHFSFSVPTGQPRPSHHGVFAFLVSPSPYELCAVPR

What does the source list for `C[C@@H](O[C@H]1CN2C(=O)C(O)C[C@H]2[C@@H]1c1ccc(F)cc1)c1cc(C(F)(F)F)cc(C(F)(F)F)c1` (stereo in doubt; 2b)?
remaining at 1 h [1]: 54%; bioavailability [2]: 98%; clearance [3]: 1 mL/min/kg; IC50 at 1 h [4]: 3.8 nM; remaining at 1 h [5]: 60%; remaining at 1 h [6]: 23%; IC50 at 1 h [7]: 8.4 nM; IC50 (Substance-P receptor [8]): 0.08 nM; bioavailability [9]: 68%; INH (Cytochrome P450 3A4): > 100 µM; bioavailability [10]: 93%; IC50 (Substance-P receptor [11]): 0.91 nM; half-life [12]: 128 h; inhibition (INH) (Gerbillinae [13]): 100%; ED50 (Gerbillinae [14]): 0.02 mg/kg; Vd [15]: 2.6 L/kg; Vd [16]: 4.2 L/kg; ED50 (Gerbillinae [17]): 0.016 mg/kg; IC50 [18]: 4360 nM and 2600 nM; half-life [19]: 13 h; clearance [20]: 5.1 mL/min/kg; half-life [21]: 80.4 h; inhibition at 10 µM [22]: 31%; IC50 [23]: 9400 nM and 2600 nM; Vd [24]: 2.8 L/kg; Ratio [25]: 13; remaining at 1 h [26]: 73%; Kp at 4 h [27]: 1; INH (Cytochrome P450 2D6): 62.2 µM; INH (Cytochrome P450 2C9): > 100 µM; clearance [28]: 0.8 mL/min/kg
